# From ChEMBL document CHEMBL1781892, “Microwave assisted synthesis and structure-activity relationship of 4-hydroxy-N'-[1-phenylethylidene]-2H/2-methyl-1,2-benzothiazine-3-carbohydrazide 1,1-dioxides as anti-microbial agents” (2011)
# What was measured:
# Format in all cases: functional
# [1] = test system: Curvularia australiensis; assay: Antifungal activity against Drechslera australiensis using 1 x 10^5 spore/100 uL after 72 hrs by microdilution method
# [2] = test system: Curvularia australiensis; assay: Antifungal activity against Drechslera australiensis using 1 x 10^5 spore/100 uL assessed as 99.5% fungal killing of original inoculum after 72 hrs by microdilution method
# [3] = test system: Aspergillus flavus; assay: Antifungal activity against Aspergillus flavus using 1 x 10^5 spore/100 uL after 72 hrs by microdilution method
# [4] = test system: Aspergillus fumigatus; assay: Antifungal activity against Aspergillus fumigatus using 1 x 10^5 spore/100 uL assessed as 99.5% fungal killing of original inoculum after 72 hrs by microdilution method
# [5] = Antifungal activity against Trichoderma reesei using 1 x 10^5 spore/100 uL after 72 hrs by microdilution method
# Summary of the method: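 Spores washed from malt agar cultures with sterile 0.85% saline plus 0.1% Tween 80, adjusted to about 1.0×10^5 per 100 µl well. Compounds from a 1 mg/ml DMSO stock were serially diluted in malt broth with inoculum in 96-well plates and incubated 72 h at 28 °C. MIC is the lowest concentration with no visible growth under a binocular microscope. DMSO served as negative control.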
# [6] = test system: Aspergillus fumigatus; assay: Antifungal activity against Aspergillus fumigatus using 1 x 10^5 spore/100 uL after 72 hrs by microdilution method
# [7] = test system: Aspergillus niger; assay: Antifungal activity against Aspergillus niger using 1 x 10^5 spore/100 uL assessed as 99.5% fungal killing of original inoculum after 72 hrs by microdilution method
# [8] = test system: Trichoderma viride; assay: Antifungal activity against Trichoderma viride using 1 x 10^5 spore/100 uL assessed as 99.5% fungal killing of original inoculum after 72 hrs by microdilution method
# [9] = test system: Trichoderma viride; assay: Antifungal activity against Trichoderma viride using 1 x 10^5 spore/100 uL after 72 hrs by microdilution method
# [10] = test system: Aspergillus niger; assay: Antifungal activity against Aspergillus niger using 1 x 10^5 spore/100 uL after 72 hrs by microdilution method
# [11] = test system: Aspergillus flavus; assay: Antifungal activity against Aspergillus flavus using 1 x 10^5 spore/100 uL assessed as 99.5% fungal killing of original inoculum after 72 hrs by microdilution method
# [12] = Antifungal activity against Trichoderma reesei using 1 x 10^5 spore/100 uL assessed as 99.5% fungal killing of original inoculum after 72 hrs by microdilution method
# [13] = test system: Bacillus cereus; assay: Antibacterial activity against Bacillus cereus using 1 x 10^4 CFU/ml inoculum after 24 hrs by microdilution method
# [14] = test system: Escherichia coli; assay: Antibacterial activity against Escherichia coli using 1 x 10^4 CFU/ml inoculum after 24 hrs by microdilution method
# [15] = test system: Staphylococcus aureus; assay: Antibacterial activity against Staphylococcus aureus using 1 x 10^4 CFU/ml inoculum after 24 hrs by microdilution method
# [16] = test system: Pseudomonas aeruginosa; assay: Antibacterial activity against Pseudomonas aeruginosa using 1 x 10^4 CFU/ml inoculum after 24 hrs by microdilution method
# [17] = test system: Bacillus subtilis; assay: Antibacterial activity against Bacillus subtilis using 1 x 10^4 CFU/ml inoculum after 24 hrs by microdilution method
# [18] = test system: Bacillus thuringiensis; assay: Antibacterial activity against Bacillus thuringiensis using 1 x 10^4 CFU/ml inoculum after 24 hrs by microdilution method
Compound,MIC [1] [×10⁻² umol],MFC [2] [×10⁻² umol],MIC [3] [×10⁻² umol],MFC [4] [×10⁻² umol],MIC [5] [×10⁻² µmol],MIC [6] [×10⁻² umol],MFC [7] [×10⁻² umol],MFC [8] [×10⁻² umol],MIC [9] [×10⁻² umol],MIC [10] [×10⁻² umol],MFC [11] [×10⁻² umol],MFC [12] [×10⁻² µmol],MIC [13] [×10⁻² umol],MIC [14] [×10⁻² umol],MIC [15] [×10⁻² umol],MIC [16] [×10⁻² umol],MIC [17] [×10⁻² umol],MIC [18] [×10⁻² umol]
NNC(=O)C1=C(O)c2ccccc2S(=O)(=O)N1,>100,>200,>100,>200,> 100,>100,>200,>200,>100,>100,>200,> 200,,,,,,
C/C(=N\NC(=O)C1=C(O)c2ccccc2S(=O)(=O)N1)c1ccc(Cl)cc1,64.4,130.5,81.9,140.1,62.5,72.7,145.4,114.7,67.3,82.9,163,125,11.7,31.2,30.8,32.4,12.5,12.3
C/C(=N\NC(=O)C1=C(O)c2ccccc2S(=O)(=O)N1)c1ccc(Br)cc1,77.5,143.9,93.7,191,74.9,85.7,188.5,188.2,74.4,96.4,173.2,130,,,,,,
C/C(=N\NC(=O)C1=C(O)c2ccccc2S(=O)(=O)N1C)c1ccc(Br)cc1,77.3,148.4,93.4,177,74.6,85.5,>200,139.4,74.3,96,189.8,142,,,,,,
C/C(=N\NC(=O)C1=C(O)c2ccccc2S(=O)(=O)N1C)c1ccccc1Cl,63.6,126.5,87.1,144.6,61.1,76.1,167.9,133.1,66.5,88.6,170.2,119,10.8,31.7,30.7,32.6,11,12
C/C(=N\NC(=O)C1=C(O)c2ccccc2S(=O)(=O)N1)c1ccccc1Br,76.3,158.4,90,157.3,74.8,83.8,186.8,142.4,75.6,93.2,177.7,147,,,,,,
C/C(=N\NC(=O)C1=C(O)c2ccccc2S(=O)(=O)N1)c1ccccc1Cl,63.8,125.1,87.3,150.4,61.4,76.2,179.1,123.9,66.8,89.6,164.6,123,11.5,32.5,31.3,,11.4,12.1
C/C(=N\NC(=O)C1=C(O)c2ccccc2S(=O)(=O)N1C)c1ccc(Cl)c(Cl)c1,61.5,122.6,75,136.3,59,68.1,149.5,122.5,61.2,75,150,158,,,,,,
c1ccc(-c2ccc(C(c3ccccc3)n3ccnc3)cc2)cc1 (stereo unspecified) [BIFONAZOLE],57.5,75,48,64,60.2,48,64,80,64,48,64,78,,,,,,
C/C(=N\NC(=O)C1=C(O)c2ccccc2S(=O)(=O)N1)c1ccc(Cl)cc1Cl,62,123.9,71.8,142.5,59.4,67.4,149,125.7,62.9,74.6,143.5,119,,,,,,
CN1C(C(=O)NN)=C(O)c2ccccc2S1(=O)=O,>100,>200,>100,>200,> 100,>100,>200,>200,>100,>100,>200,> 200,,,,,,
C/C(=N\NC(=O)C1=C(O)c2ccccc2S(=O)(=O)N1)c1ccc(Cl)c(Cl)c1,61.8,123.4,75.2,136.2,59.2,68.1,150.2,118.7,61.3,75.2,150.3,108,,,,,,
CN[C@@H]1[C@H](O[C@H]2[C@H](O[C@H]3[C@H](O)[C@@H](O)[C@H](N=C(N)N)[C@@H](O)[C@@H]3N=C(N)N)O[C@@H](C)[C@]2(O)C=O)O[C@@H](CO)[C@H](O)[C@H]1O [STREPTOMYCIN],,,,,,,,,,,,,4.3,16.5,16.5,16.5,4.2,4.4
C/C(=N\NC(=O)C1=C(O)c2ccccc2S(=O)(=O)N1C)c1ccccc1Br,76.2,151.7,89.4,163.6,74.5,83.6,186,149.9,75.4,93.1,168.5,151,,,,,,
C/C(=N\NC(=O)C1=C(O)c2ccccc2S(=O)(=O)N1C)c1ccc(Cl)cc1Cl,61.5,122.7,71.6,134.7,59.1,67.3,148.3,125,62.7,74.2,143.1,118,,,,,,
